CHRM5 agonist – CHRM5 agonism in calcium assay; activation, % at 3 µM; CHO-K1 hM5 cells, Fluo-8 calcium fluorescence; 0% DMSO wells, 100% maximal acetylcholine response; 0.19% of 360,000 active; P08912; AID 624037;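 active = activation above the run's mean over test compounds plus 3 SD, cut at about 23% in these data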;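 note: signal is peak over basal fluorescence ratio across the kinetic read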
Target sequence (P08912 whole entry, looked up): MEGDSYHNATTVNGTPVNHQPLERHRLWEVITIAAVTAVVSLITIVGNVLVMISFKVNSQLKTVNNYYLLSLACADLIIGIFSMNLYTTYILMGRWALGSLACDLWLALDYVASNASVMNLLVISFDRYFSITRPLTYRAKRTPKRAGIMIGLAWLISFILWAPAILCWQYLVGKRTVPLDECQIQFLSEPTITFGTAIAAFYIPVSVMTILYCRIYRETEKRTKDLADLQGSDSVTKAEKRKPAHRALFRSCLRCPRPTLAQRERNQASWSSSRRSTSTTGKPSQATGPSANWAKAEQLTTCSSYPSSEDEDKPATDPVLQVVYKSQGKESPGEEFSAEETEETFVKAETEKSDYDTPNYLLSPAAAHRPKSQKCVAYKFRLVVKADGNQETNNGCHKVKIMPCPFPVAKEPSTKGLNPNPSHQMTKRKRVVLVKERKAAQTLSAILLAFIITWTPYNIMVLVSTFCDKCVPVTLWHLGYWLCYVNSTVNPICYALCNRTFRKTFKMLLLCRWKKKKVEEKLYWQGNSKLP
CHRM4 agonist – agonists of human muscarinic M4 receptor (CHRM4); 0.14% of 360,000 active; P08173; AID 624127; activation, % at 3 µM; CHO-K1 hM4/Gqi5, Fluo-8 calcium fluorescence; vehicle 0%, full acetylcholine response 100%;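 active = activation above the run mean over all test wells plus 3 SD, cut at about 32% in these data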;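 note: peak over basal fluorescence ratio per well then scaled between controls; 0% = DMSO wells and 100% = acetylcholine at EC100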
CHRM5 antagonist – CHRM5 antagonism in calcium assay. P08912. 0.59% of 360,000 active. inhibition, % at 3 µM. CHO-hM5 cells, Fluo-8 calcium fluorescence, ACh EC80;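 active = inhibition above a per-plate cutoff, the mean of that plate's test compounds plus 3 SD, cut at about 27% in these data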;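 note: 0% = acetylcholine EC80 with DMSO and 100% = DMSO without agonist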
CHRM5 PAM – potentiates acetylcholine response at human M5 receptor; CHO-K1 hM5, Fluo-8 calcium, ACh EC20 PAM; 0% = ACh EC20, 100% = ACh EC100; activation, % at 3 µM; 0.3% of 360,000 active;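 active = activation above the run cutoff, the mean activation of all test compounds plus 3 SD, cut at about 18% in these data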
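System: CHO-K1 hM5 cells. Reagent: acetylcholine, EC20 level. Compound dosing: single dose, 3 µM nominal final test concentration. Timing: Post-acetylcholine fluorescence recording 140 s. Detection: Fluo-8 calcium fluorescence. Read-out: % activation, ACh-normalized. Benchmarks: ACh EC20 and EC100 wells. Repeats: singlicate, one well per test compound.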
CHRM4 antagonist – antagonists of human muscarinic M4 receptor (CHRM4); P08173; 0.73% of 360,000 active; inhibition, % at 3 µM; CHO-hM4 cells, ACh EC80, Fluo-8 calcium fluorescence;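 active = inhibition above its plate's cutoff, the mean inhibition of sample wells plus 3 SD, cut at about 27% in these data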;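 note: 0% = acetylcholine EC80 with DMSO and 100% = DMSO without agonist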
CHRM4 PAM – positive allosteric modulators of human muscarinic M4 receptor; activation, % at 3 µM; 0.4% of 360,000 active; CHO-K1 hM4/Gqi5, Fluo-8 calcium fluorescence, ACh EC20; 0% = ACh EC20, 100% = maximal ACh; P08173;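 active = activation above its plate's cutoff, the mean activation of sample wells plus 3 SD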
Active calls of the source: *. Rows were chosen to be rich in hits. Some 1.9% of all compounds tested hit in one or more screens of this group.

SMILES	CHRM5 agonist	CHRM4 agonist	CHRM5 antagonist	CHRM5 PAM	CHRM4 antagonist	CHRM4 PAM
CC(=O)Nc1nc(-c2ccc([N+](=O)[O-])cc2)cs1	-1	1	-10	-6	-5	1
COCCNC(=O)C1(C)CCN(C(=O)c2ccc(C(F)(F)F)nc2C)C1 (stereo not drawn)	1	1	0	2	-10	12
O=C(Cn1c(=O)n(-c2cccc(Cl)c2)c(=O)n1CC(=O)N1CCCCC1)N1CCCCC1	-2	1	2	-2	2	18
Cc1cc(=O)[nH]c(SCC(=O)N2CCCCC2)n1	0	1	8	-1	-17	2
Cc1ccc(NC(=O)CSc2nnc(NC(=O)c3ccco3)s2)cc1	-4	1	-4	4	-20	10
Cc1cccc(C=NOCCc2ccccc2)n1	3	0	0	3	-2	12
CCc1nnc(NC(=O)[C@@H](NC(=O)c2cc(OC)cc(OC)c2)C(C)C)s1	-9	0	-10	7	-9	5
c1ccc(C2[C@H]3CN(CC4CCCCC4)[C@H](c4ccccc4)C34CC2(c2ccccc2)C4)cc1 (stereo partly drawn)	-3	2	-6	5	7	-5
Cc1cccc(-n2ncc3c(N4CCCC4)ncnc32)c1	1	6	1	-4	-3	23*
O=C(Nc1cccc(C(=O)Nc2ccc(Br)cc2)c1)c1ccccc1	-2	20	31*	-24	17	-12
CCOc1ccc(/C=C2\SC(=S)NC2=O)cc1OC	1	3	-5	-1	-2	-2
COc1ccc(C(CCNCc2ccc(OC(C)C)cc2)C(C)C)cc1 (stereo not drawn)	-2	27	13	-23	23	-19
CC1CC2(CCCCC2)N2C(=O)C(=O)c3cccc1c32 (stereo not drawn)	63*	-3	-6	-11	6	8
Cn1cc(C=CC(=O)O)c2nccnc21	1	1	3	-4	-12	0
CCn1ccc(C(=O)NC2=C(C#N)CCC2)n1	1	-1	-1	21*	-2	-2
CC(=O)Nc1c(NC(C)C)c2ccccc2oc1=O	-2	0	-2	22*	-2	9
O=C(Nc1c[nH]c(=O)[nH]c1=O)c1cccc(F)c1	-3	1	13	-4	-2	0
CSc1ccc(N=Nc2c(C)[nH]n(C)c2=O)cc1	-7	-1	5	1	4	-9
COc1ccc(NC(=O)N(C)C[C@H]2Oc3ccc(NC(=O)Nc4ccc5c(c4)OCO5)cc3C(=O)N([C@H](C)CO)C[C@@H]2C)cc1	7	-1	-5	1	-4	9
CC1Cc2cc(S(=O)(=O)N3CCC(C(=O)N4CCN(c5ccccc5F)CC4)CC3)ccc2N1C(=O)C1CC1 (stereo not drawn)	2	15	30*	-11	37*	-11
O=C(NC1CCCCC1)C(c1ccccc1)N1CCCC1 (stereo not drawn)	-13	0	12	-29	46*	-17
C[C@H](CO)N1C[C@H](C)[C@@H](CN(C)C(=O)Nc2ccc3c(c2)OCO3)Oc2c(NC(=O)Nc3ccc(C(F)(F)F)cc3)cccc2C1=O	7	31	17	-35	30*	-7
Cc1nc(C(F)(F)F)ccc1C(=O)N1CCC(C)(C(=O)NS(=O)(=O)C2CC2)C1 (stereo not drawn)	0	0	3	-5	4	-5
COc1ccc(C(c2nnnn2-c2ccc(OC)cc2)N2CCN(C/C=C/c3ccccc3)CC2)cc1 (stereo not drawn)	-8	4	51*	-23	8	-14
O=C(Cc1ccc(NC2=NC3CS(=O)(=O)CC3S2)cc1)NCc1ccccc1Cl (stereo not drawn)	0	0	-7	2	-29	16*
Cc1ccc(S(=O)(=O)N2CCC(C(=O)OCC(=O)NC(C)c3ccc(F)cc3)CC2)cc1C (stereo not drawn)	-2	7	16	-10	-6	-1
COc1cc(C=NN2CCCCC2)cc(OC)c1OC	27*	0	5	-5	-11	1
CC1CN(C(=O)c2ccccc2NS(=O)(=O)c2ccc(Cl)cc2)CC(C)O1 (stereo not drawn)	2	0	5	-1	3	-2

From PubChem
